Screening data deposited in PubChem by several laboratories.
BAP1 block: human BAP1 deubiquitinase inhibition | recombinant BAP1, Ub-AMC hydrolysis fluorescence kinetic; hits give low values | calls only at 20 µM | hit rate 0.48% among 72,000;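 active = activity remaining at or below 50% of control, provided the compound also passes the data quality filters; inactive = the rest, including low values that fail the filters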;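 also: 100% = DMSO wells rate and 0% = substrate alone blank rate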
AP ELISA ortho: alternative pathway complement inhibition, orthogonal assay. Human serum alternative complement pathway, LPS-coated ELISA, C3 deposition; tested in compound mixtures. inhibition, % at 5 µM. hit rate 0.08% among 62,000. AID 1235;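 active = inhibition above 30% in each of the two pooled mixtures holding the compound, so the lower value exceeds 30%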;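 also: 0% = serum in Mg-EGTA without compound and 100% = EDTA serum blank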
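Assay system: Human serum alternative complement pathway, C3 deposition on LPS-coated wells | Incubation: 1 h serum-compound exposure at 37 °C | Doses: 5 µM per compound in ten-compound mixtures | Read-out: Percent inhibition | Technique: ELISA with HRP anti-human C3 antibody, TMB substrate, absorbance 450 nm | Replication: Two pool placements per compound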
sEH activator: activators of human soluble epoxide hydrolase; P34913; purified human sEH enzymatic activity, activator screen; activation, % at 2 µM; hit rate 0.04% among 91,000; in the data active = activation above about 37%
Target sequence (P34913 whole entry, looked up): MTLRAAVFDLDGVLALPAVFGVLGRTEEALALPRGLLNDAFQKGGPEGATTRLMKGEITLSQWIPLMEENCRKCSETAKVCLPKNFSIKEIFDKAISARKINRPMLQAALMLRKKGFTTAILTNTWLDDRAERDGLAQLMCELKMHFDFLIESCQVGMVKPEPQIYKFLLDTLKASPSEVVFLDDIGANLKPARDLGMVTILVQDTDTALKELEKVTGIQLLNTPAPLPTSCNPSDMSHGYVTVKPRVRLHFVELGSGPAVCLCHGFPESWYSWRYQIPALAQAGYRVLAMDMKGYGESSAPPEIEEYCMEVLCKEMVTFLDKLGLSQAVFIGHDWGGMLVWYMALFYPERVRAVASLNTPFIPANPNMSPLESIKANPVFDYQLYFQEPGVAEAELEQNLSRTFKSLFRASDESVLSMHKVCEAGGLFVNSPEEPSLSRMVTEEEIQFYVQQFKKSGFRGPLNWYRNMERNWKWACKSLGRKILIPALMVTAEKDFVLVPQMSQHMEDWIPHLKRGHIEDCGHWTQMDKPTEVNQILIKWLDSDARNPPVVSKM
sEH inhibitor: soluble epoxide hydrolase (human) inhibition; P34913; recombinant human sEH enzymatic activity assay; inhibition, % at 2 µM; hit rate 0.34% among 91,000; AID 707; in the data active = inhibition above about 80%
BAP1 inh conf: BAP1 (human) enzyme inhibition, confirmed | shares compounds with BAP1 block | purified BAP1, Ub-ethyl ester hydrolysis, HPLC; hits give low values | % of control activity, % at 20 µM | hit rate 8% among 310 | AID 753;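 active = percent of control activity at or below 60%; inconclusive = HPLC trace unusable from injection failure or solvent front hiding peaks; inactive = the rest, plus ubiquitin peak ratio over a set limit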
The depositor's hits bear a star. Hits are enriched below; roughly 0.57% of the tested compounds scored in any of these assays.

How did CCOC(=O)c1sc(NC(=O)c2ccccc2)cc1C do in these assays?
sEH activator: -61; sEH inhibitor: 62

How did NC(=O)c1cnn(Cc2ccc(Cl)cc2)c1N do in these assays?
BAP1 block: inactive; AP ELISA ortho: 18; sEH activator: 12; sEH inhibitor: -10

How did Clc1ccc(OCc2nn3c(-c4ccco4)nnc3s2)c(Cl)c1 do in these assays?
BAP1 block: active; AP ELISA ortho: 10; sEH activator: 6; sEH inhibitor: -4; BAP1 inh conf: 106

What do the screens show for `CCOC(=O)c1oc2ccccc2c1NC(=O)COc1ccc(F)cc1`?
BAP1 block: active; AP ELISA ortho: 10; sEH activator: 3; sEH inhibitor: -5; BAP1 inh conf: 154

How did N#Cc1c(NC(=O)COC(=O)C2CC3C=CC2C3)oc(-c2ccccc2)c1-c1ccccc1 (stereo not given) do in these assays?
BAP1 block: active; AP ELISA ortho: -1; sEH activator: -3; sEH inhibitor: 1; BAP1 inh conf: 42*

What do the screens show for `O=C(CN(Cc1ccccc1)S(=O)(=O)c1ccc2c(c1)OCCO2)Nc1ccc2c(c1)OCCO2`?
BAP1 block: active; AP ELISA ortho: 12; BAP1 inh conf: 144

What do the screens show for `CSc1nnc2c3cc(C)ccc3n(Cc3ccccc3)c2n1`?
BAP1 block: active; AP ELISA ortho: -4; BAP1 inh conf: 77

Results for Cc1cc(NC(=O)CSc2cn(CCNC(=O)c3ccccc3)c3ccccc23)no1 ?
BAP1 block: inactive; AP ELISA ortho: 13; sEH activator: -10; sEH inhibitor: 12

Results for Oc1ccc(N=CC=Cc2cccc(Br)c2)cc1-c1nc2ccccc2o1 ?
BAP1 block: inactive

What do the screens show for `O=C1CC(c2cccc(Br)c2)Nc2ccc3ccccc3c21` (stereo not given)?
BAP1 block: inactive

What do the screens show for `O=C(Nc1nnc(-c2ccco2)s1)C1CCN(S(=O)(=O)c2ccc(Cl)cc2)CC1`?
BAP1 block: active; AP ELISA ortho: -31; sEH activator: -10; sEH inhibitor: 11; BAP1 inh conf: inconclusive

How did CCCCn1c2c(c3ccccc31)CCc1nonc1-2 do in these assays?
BAP1 block: active; AP ELISA ortho: 14; sEH activator: 1; sEH inhibitor: -2; BAP1 inh conf: 51*

How did Cc1ccc(CSCCNC(=O)c2ccc(Cl)c(S(=O)(=O)N3CCOCC3)c2)cc1 do in these assays?
sEH activator: -73; sEH inhibitor: 74

Results for Cc1ccc(C)c(S(=O)(=O)N2CCC(c3nc4c(nnn4Cc4ccc(F)cc4)c(=O)[nH]3)CC2)c1 ?
BAP1 block: active; AP ELISA ortho: 13; sEH activator: 9; sEH inhibitor: -7; BAP1 inh conf: 135

Results for CC(=O)N1CCN(c2ccccc2NC(=O)COc2cc(C)ccc2C(C)C)CC1 ?
BAP1 block: active; AP ELISA ortho: 17; sEH activator: 1; sEH inhibitor: -3; BAP1 inh conf: inconclusive

What do the screens show for `Cc1ccc(C(=O)Nc2cccc(C(=O)O)c2)cc1S(=O)(=O)Nc1ccc(Br)cc1`?
BAP1 block: inactive

How did COCCNC(=O)CN1CCC(NC(=O)Nc2ccccc2)CC1 do in these assays?
BAP1 block: inactive; AP ELISA ortho: 13; sEH activator: -23; sEH inhibitor: 22
